Measured values as given in ChEMBL document CHEMBL2177013, “Synthesis and biological evaluation of tylophorine-derived dibenzoquinolines as orally active agents: exploration of the role of tylophorine e ring on biological activity” (J Med Chem, 2012).
Values after ≈ are worked out from the molar mass of the structure shown. Active and inactive are the calls of the source. No cut-off for these calls is given here.

Key:
[1] = Oral bioavailability in Sprague-Dawley rat at 3 mg/kg by HPLC-MS method; type: ADME, organism-based; details: in vivo
In short: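 Male rats (330−380 g, 9−10 weeks), jugular vein cannula implanted 1 day before, fasted. 3 mg/kg given iv or orally (n = 3) in DMA/PEG400 30/70 v/v. Blood (150 μL) drawn at 0, 2, 5 (iv only), 15, 30 min and 1, 2, 4, 6, 8, 12, 24 h; plasma analysed by HPLC-MS; noncompartmental analysis.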

[2] = Solubility in DMA; type: physicochemical
[3] = Solubility in DMSO; type: physicochemical
In short: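 Compound dissolved in DMSO with sonication; maximal volume before precipitation measured and used to calculate saturation solubility.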

[4] = system: Transmissible gastroenteritis virus; assay: Antiviral activity against Transmissible gastroenteritis virus infected in ST cells pre-treated 2 hrs before virus infection measured 6 hrs post virus infection by immunofluorescent assay; type: functional, organism-based; details: Alphacoronavirus 1, ST
In short: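 ST cells, with or without 2 h compound pretreatment (10 concentrations), infected with TGEV at MOI 10. Immunofluorescence with anti-spike and anti-nucleocapsid antibodies at 6 hpi. EC50 from dose–response curves, mean of at least three experiments, each in duplicate.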

[5] = Growth inhibition of human HONE1 cells; type: functional
In short: (§1)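 Cells seeded per well: NUGC-3 4500, HONE-1 6000, MCF-7 6500, NCI-H460 2500, HepG2 10000, A549 5000; A549 grown in RPMI 1640 with 2 g/L NaHCO₃, 2 mM L-glutamine and 10% FBS. GI₅₀ = concentration giving 50% growth inhibition, mean of at least three experiments each in duplicate. Paclitaxel served as positive control.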

NUGC-3 = assay: Growth inhibition of human NUGC3 cells; type: functional; in short: as §1
SF-268 = assay: Growth inhibition of human SF268 cells; type: functional
In short: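 SF-268 glioblastoma cells seeded 7500 cells/well in 96-well plates; growth inhibition measured with compound. GI50 as mean of at least three experiments, each in duplicate; paclitaxel positive control.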

NCI-H460 [6] = assay: Growth inhibition of human NCI-H460 cells; type: functional; in short: as §1
MCF7 [7] = assay: Growth inhibition of human MCF7 cells; type: functional; in short: as §1
[8] = Cytotoxicity against mouse RAW264.7 cells; type: cell-based
In short: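 RAW264.7 cells stimulated with LPS/IFNγ and compound-treated in parallel with the NO assay; CC50 taken as concentration giving 50% inhibition of cell growth. Mean of at least three experiments, each in duplicate.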

RAW264.7 [9] = assay: Antiinflammatory activity in mouse RAW264.7 cells assessed as inhibition of LPS-induced nitric oxide production incubated for 18 hrs by nitrate/nitrite assay; type: functional, cell-based; details: RAW264.7, 18 h
In short: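 RAW264.7 seeded 65000 cells/well, cultured 24 h, then medium replaced with complete medium containing IFNγ (20 ng/mL)/LPS (5 μg/mL) plus compound at various concentrations for 18 h; nitric oxide measured by Nitrate/Nitrite kit. EC50 as mean of at least three experiments, each in duplicate.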

A549 [10] = assay: Growth inhibition of human A549 cells; type: functional; in short: as §1
HepG2 = assay: Growth inhibition of human HepG2 cells; type: functional; in short: as §1
[11] = system: Transmissible gastroenteritis virus; assay: Antiviral activity against Transmissible gastroenteritis virus infected in ST cells assessed as reduction in caspase-3 activation pre-treated before virus infection measured 16 hrs post virus infection by Western blotting; type: functional, organism-based
In short: (§2)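 ST cells pretreated with compound, then infected with TGEV. Western blot for nucleocapsid (N) protein, caspase 3 (cleavage of procaspase 3) and GAPDH at 16 hpi. Representative of at least three independent experiments.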

[12] = system: Transmissible gastroenteritis virus; assay: Antiviral activity against Transmissible gastroenteritis virus infected in ST cells assessed as reduction in N-protein expression pre-treated before virus infection measured 16 hrs post virus infection by Western blotting; type: functional, organism-based; in short: as §2
RAW264.7 [13] = assay: Reduction in LPS/INFgamma-induced COX2 protein expression in mouse RAW264.7 cells incubated for 20 hrs by Western blotting; type: functional, cell-based
In short: (§3)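 LPS/IFNγ-stimulated RAW264.7 cells treated with compound for 20 h. iNOS, COX-2 and GAPDH detected by Western blot; representative of at least three independent experiments.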

RAW264.7 [14] = assay: Reduction in LPS/INFgamma-induced iNOS protein expression in mouse RAW264.7 cells incubated for 20 hrs by Western blotting; type: functional, cell-based; in short: as §3
A549 [15] = assay: Induction of c-Jun protein accumulation in human A549 cells incubated for 24 hrs by Western blotting; type: functional, cell-based
A549 [16] = assay: Down regulation of cyclin A2 expression in human A549 cells incubated for 24 hrs by Western blotting; type: functional, cell-based
NCI-H460 [17] = assay: Induction of c-Jun protein accumulation in human NCI-H460 cells incubated for 24 hrs by Western blotting; type: functional, cell-based
NCI-H460 [18] = assay: Down regulation of cyclin A2 expression in human NCI-H460 cells incubated for 24 hrs by Western blotting; type: functional, cell-based
MCF7 [19] = assay: Induction of c-Jun protein accumulation in human MCF7 cells incubated for 24 hrs by Western blotting; type: functional, cell-based
MCF7 [20] = assay: Down regulation of cyclin A2 expression in human MCF7 cells incubated for 24 hrs by Western blotting; type: functional, cell-based

| Structure (SMILES) | solubility [2] | solubility [3] [mM] | EC50 [4] [nM] | GI50 [5] [nM] | GI50 (NUGC-3) [nM] | GI50 (SF-268) [nM] | GI50 (NCI-H460 [6]) [nM] | GI50 (MCF7 [7]) [nM] | CC50 [8] [nM] | EC50 (RAW264.7 [9]) [nM] | GI50 (A549 [10]) [nM] | GI50 (HepG2) [nM] | other results |
| --- | --- | --- | --- | --- | --- | --- | --- | --- | --- | --- | --- | --- | --- |
| COc1cc2c3c(c4cc(OC)c(OC)cc4c2cc1OC)CN1CCCCC1C3 (centres undefined) | soluble | 12.3 (≈ 5.01 mg/mL) | 30 | 140 | 140 | 140 | 100 | 110 |  |  |  |  | bioavailability [1]: 53% |
| COc1cc2c3c(c4cc(OC)c(OC)cc4c2cc1OC)CN1CCCCCC1C3 (centres undefined) |  |  | 1050 | 1150 | 620 | 960 | 930 | 960 |  |  |  |  |  |
| CCN1CCc2c(c3cc(OC)c(OC)cc3c3cc(OC)c(OC)cc23)C1 | soluble | 50 (≈ 19.1 mg/mL) | 1650 | 1570 | 620 |  | 1010 | 750 | > 4000 | 1420 | 970 | 1000 |  |
| CCCCN1CCc2c(c3cc(OC)c(OC)cc3c3cc(OC)c(OC)cc23)C1 | soluble | 45 (≈ 18.4 mg/mL) | 4390 | 2750 | 1930 |  | 2050 | 1970 |  |  | 2220 | 3040 |  |
| COc1cc2c3c(c4cc(OC)c(OC)cc4c2cc1OC)CN(C(C)C)CC3 |  |  | 600 | 940 | 320 |  | 290 | 340 | > 4000 | 860 | 380 | 670 | Activity [11]: Active; Activity [12]: Active; Activity (RAW264.7 [13]): Active; Activity (RAW264.7 [14]): Active; Activity (A549 [15]): Active; Activity (A549 [16]): Active; Activity (NCI-H460 [17]): Active; Activity (NCI-H460 [18]): Active; Activity (MCF7 [19]): Active; Activity (MCF7 [20]): Active |
| COc1ccc(C2=C(c3ccc(OC)c(OC)c3)CN3CCC[C@H]3C2)cc1OC |  |  | 15400 | 17300 | 14500 | 24200 | 17000 | 18500 |  |  |  |  |  |
| CCN1Cc2c(c3cc(OC)c(OC)cc3c3cc(OC)c(OC)cc23)C(O)C1 (centres undefined) |  |  | 340 | 440 | 150 |  | 170 | 160 | > 2000 | 380 | 190 | 360 | Activity [11]: Active; Activity [12]: Active; Activity (RAW264.7 [13]): Active; Activity (RAW264.7 [14]): Active; Activity (A549 [15]): Active; Activity (A549 [16]): Active; Activity (NCI-H460 [17]): Active; Activity (NCI-H460 [18]): Active; Activity (MCF7 [19]): Active; Activity (MCF7 [20]): Active |
